Series [1] is described as follows: Systemic toxicity in CT26 cells xenografted BALB/c mouse tumor model assessed as reduction in white blood count in peripheral blood at 20 nmol, IT and measured after 24 hrs by hematological analysis. It is filed as cell-based. The conditions noted are these: in vivo, other. A digest of the protocol:
(§1)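 Subcutaneous CT-26 tumors established for 11 days, then compounds given peritumorally; peripheral blood collected 24 h later for hematological analysis of white blood cell and lymphocyte counts.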

Series [2] can be described thus: Systemic toxicity in CT26 cells xenografted BALB/c mouse tumor model assessed as increase in serum IL-6 level at 20 nmol, IT and measured after 2 hrs. It is filed as cell-based. The conditions noted are these: in vivo, other. The essentials: (§2)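 Subcutaneous CT-26 tumors established for 11 days, then compounds given by peritumoral injection; serum collected 2 h later for TNF-α and IL-6.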

A short description of series [3]: Systemic toxicity in CT26 cells xenografted BALB/c mouse tumor model assessed as reduction in lymphocyte count in peripheral blood at 20 nmol, IT and measured after 24 hrs by hematological analysis. It is filed as cell-based. The conditions noted are these: in vivo, other. A digest of the protocol: as §1
Series [4] can be described thus: Systemic toxicity in CT26 cells xenografted BALB/c mouse tumor model assessed as increase in serum TNF-alpha level at 20 nmol, IT and measured after 2 hrs. The conditions noted are these: in vivo, other. The series is classed as cell-based. The essentials:
as §2

Series [5] deals with TLR7 and TLR8 (Mus musculus) (UniProt P58681+P58682). Description: Agonist activity at TLR7/8 in mouse RAW-blue cells assessed as immune activation by measuring induction of NFkappaB activation at 500 nM measured after 24 hrs by quanti-blue SEAP reporter gene-based assay. The series is classed as cell-based. The conditions noted are these: filed as agonist. The essentials:
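RAW-Blue macrophages exposed to compounds at 500 nM for 24 h at 37 °C; NF-κB-driven reporter read-out; triplicate samples; one-way ANOVA against TLR7/8 SMIP.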
For orientation: Reporter assays use an easily measured gene product as a stand-in for the process of interest.

The nature of series [6]: Toxicity in C57BL/6 mouse BMDC cells assessed as induction of inflammation by measuring increase in IL-6 secretion at 200 nM measured after 8 hrs by ELISA. The series is classed as cell-based. The conditions noted are these: 0.2 µM. The essentials:
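Murine bone-marrow-derived dendritic cells incubated 8 h with compounds at 200 nM; secreted IL-6 quantified by ELISA; triplicate; one-way ANOVA versus TLR7/8 SMIP.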
Background: In an ELISA, binding on a coated surface is turned into a signal by an enzyme label.

For the next series, the system named is Splenocyte. In words: Induction of innate immunity in C57BL/6 mouse naive splenocyte assessed as increase in cell proliferation at 3 uM measured after 48 hrs by MTT assay. The series is classed as functional, tissue-based. A digest of the protocol:
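Naive splenocytes incubated 48 h with compounds to assess proliferation.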
Background: Tetrazolium dyes change colour on reduction, which living cells bring about.

Another series concerns BMDC. In words: Modulator activity at NF-kappaB in C57BL/6 mouse BMDC cells assessed as increase in cell surface CD40 expression at 200 nM measured after 8 hrs by FACS analysis. It is filed as cell-based. The conditions noted are these: filed as modulator. The essentials:
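Murine bone-marrow-derived dendritic cells incubated 8 h with compounds at 200 nM; cells stained for surface CD40 and quantified by flow cytometry.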

For series [7], the system named is RAW264.7. In words: Inhibition of iNOS expression in mouse RAW264.7 cells at 500 nM incubated for 16 hrs by western blot analysis. The series is classed as functional, cell-based.
The test system of series [8] is RAW264.7. In words: Inhibition of NO production in mouse RAW264.7 cells at 500 nM incubated for 16 hrs by Griess reagent based analysis. It is filed as functional, cell-based. A digest of the protocol: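 Nitrite measured with Griess reagent in supernatants of RAW macrophages incubated 16 h with 500 nM compounds; triplicate; one-way ANOVA versus TLR7/8 SMIP.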

Series [9] deals with RAW264.7. Description: Inhibition of COX-2 expression in mouse RAW264.7 cells at 500 nM incubated for 16 hrs by western blot analysis. It is filed as functional, cell-based. A digest of the protocol: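 After 16 h with 500 nM compounds, RAW macrophages were lysed; proteins separated by SDS-PAGE, transferred to membrane and probed with anti-COX-2 antibody; triplicate.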
Series [10] relates to RAW264.7. Description: Antioxidant activity in mouse RAW264.7 cells assessed as reduction in intracellular ROS level measured after 16 hrs by CM-H2DCFDA based flow cytometry analysis relative to TLR7/8 SMIP. The series is classed as functional. A digest of the protocol:
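RAW macrophages incubated with compounds for 16 h, then loaded with CM-H2DCFDA; intracellular ROS fluorescence quantified by flow cytometry.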

For the next series, the system named is CT26. In words: Antitumor activity against mouse CT26 cells xenografted in BALB/c mouse assessed as survival rate at 20 nmol, IT administered on day 15,19 and 23 and measured on day 35. It is filed as functional. The essentials: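 Subcutaneous CT-26 colon carcinoma in mice. Once tumors were established at day 11, […], compounds were given by peritumoral injection, then three more injections every 4 days. Tumor size was measured every alternate day. Animals were euthanized when a tumor reached 20 mm in any linear dimension. Kaplan–Meier survival was followed until day 35.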

Series [11] is described as follows: Systemic toxicity in C57BL/6 mouse assessed as increase in serum TNF-alpha level administered intramuscularly in presence of ovalbumin measured after 1 hr. The conditions noted are these: in vivo, im. The essentials:
(§3)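 Mice vaccinated with ovalbumin admixed with adjuvant in PBS, i.m.; serum collected 1 h after injection for IL-6 and TNF-α; one-way ANOVA versus PBS control.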

In series [12] the test system is Mus musculus. Description: Immuno-adjuvant activity in C57BL/6 mouse assessed as increase in levels of anti-OVA IgG administered intramuscularly on day 1 and as booster dose on day 14 in presence of ovalbumin and measured on day 28 by ELISA. The series is classed as functional, organism-based. The conditions noted are these: time 28.0 day. The essentials: (§4)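 Ovalbumin plus adjuvant in PBS given i.m., boosted on day 14; sera collected at sacrifice on day 28 and anti-OVA antibodies measured; one-way ANOVA versus PBS control.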

In series [13] the test system is Mus musculus. Description: Induction of T-cell immunity in C57BL/6 mouse splenocytes assessed as increase in CD3+CD8+ tetramer administered intramuscularly on day 1 and as booster dose on day 14 in presence of ovalbumin and SINFEKL MHC specific tetramer measured on day 28 by flow cytometric analysis. The series is classed as functional, cell-based. The conditions noted are these: time 28.0 day.

The nature of series [14]: Systemic toxicity in C57BL/6 mouse assessed as increase in serum IL-6 level administered intramuscularly in presence of ovalbumin measured after 1 hr. The conditions noted are these: in vivo, im. The essentials: as §3
Series [15] concerns Mus musculus. Description: Immuno-adjuvant activity in C57BL/6 mouse assessed as increase in levels of anti-OVA Ig (A+G+M) administered intramuscularly on day 1 and as booster dose on day 14 in presence of ovalbumin and measured on day 28 by ELISA. It is filed as functional, organism-based. The conditions noted are these: time 28.0 day. The essentials: as §4
The subject of series [16] is Mus musculus. In words: Immuno-adjuvant activity in C57BL/6 mouse assessed as increase in levels of anti-OVA IgA administered intramuscularly on day 1 and as booster dose on day 14 in presence of ovalbumin and measured on day 28 by ELISA. The conditions noted are these: time 28.0 day. It is filed as functional, organism-based.

Active and inactive are the calls of the source. The calls are words filed in the database; no cut-off is given here.

TLR7 and TLR8 (Mus musculus), sequence (P58681 whole entry, looked up): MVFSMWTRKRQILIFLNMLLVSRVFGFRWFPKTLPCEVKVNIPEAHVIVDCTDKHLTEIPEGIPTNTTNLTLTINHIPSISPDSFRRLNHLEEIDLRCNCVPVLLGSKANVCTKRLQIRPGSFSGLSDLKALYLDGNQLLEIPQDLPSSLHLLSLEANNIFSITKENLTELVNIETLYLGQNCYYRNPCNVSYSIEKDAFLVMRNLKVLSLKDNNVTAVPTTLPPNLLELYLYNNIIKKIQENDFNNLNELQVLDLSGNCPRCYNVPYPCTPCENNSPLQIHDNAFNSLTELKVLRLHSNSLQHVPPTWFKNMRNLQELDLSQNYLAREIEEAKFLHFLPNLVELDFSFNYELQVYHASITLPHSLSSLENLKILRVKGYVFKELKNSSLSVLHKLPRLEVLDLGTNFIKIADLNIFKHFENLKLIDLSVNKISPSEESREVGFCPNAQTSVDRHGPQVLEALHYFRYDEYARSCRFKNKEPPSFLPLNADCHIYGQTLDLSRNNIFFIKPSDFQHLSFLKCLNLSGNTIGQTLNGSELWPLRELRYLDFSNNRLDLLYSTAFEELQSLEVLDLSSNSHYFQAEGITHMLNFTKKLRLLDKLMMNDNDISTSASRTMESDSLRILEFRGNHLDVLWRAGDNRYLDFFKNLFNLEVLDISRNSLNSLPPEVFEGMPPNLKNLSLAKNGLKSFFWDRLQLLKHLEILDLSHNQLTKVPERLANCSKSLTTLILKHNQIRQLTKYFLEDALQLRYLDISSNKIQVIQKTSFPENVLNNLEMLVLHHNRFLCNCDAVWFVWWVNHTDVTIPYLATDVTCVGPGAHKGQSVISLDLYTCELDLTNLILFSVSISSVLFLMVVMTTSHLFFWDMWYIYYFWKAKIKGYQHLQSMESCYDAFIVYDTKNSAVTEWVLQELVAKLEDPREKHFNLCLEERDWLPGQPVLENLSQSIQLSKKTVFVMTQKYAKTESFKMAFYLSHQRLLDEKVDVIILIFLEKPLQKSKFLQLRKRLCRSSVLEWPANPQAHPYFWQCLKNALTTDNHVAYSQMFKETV
TLR7 and TLR8 (Mus musculus), sequence (P58682 whole entry, looked up): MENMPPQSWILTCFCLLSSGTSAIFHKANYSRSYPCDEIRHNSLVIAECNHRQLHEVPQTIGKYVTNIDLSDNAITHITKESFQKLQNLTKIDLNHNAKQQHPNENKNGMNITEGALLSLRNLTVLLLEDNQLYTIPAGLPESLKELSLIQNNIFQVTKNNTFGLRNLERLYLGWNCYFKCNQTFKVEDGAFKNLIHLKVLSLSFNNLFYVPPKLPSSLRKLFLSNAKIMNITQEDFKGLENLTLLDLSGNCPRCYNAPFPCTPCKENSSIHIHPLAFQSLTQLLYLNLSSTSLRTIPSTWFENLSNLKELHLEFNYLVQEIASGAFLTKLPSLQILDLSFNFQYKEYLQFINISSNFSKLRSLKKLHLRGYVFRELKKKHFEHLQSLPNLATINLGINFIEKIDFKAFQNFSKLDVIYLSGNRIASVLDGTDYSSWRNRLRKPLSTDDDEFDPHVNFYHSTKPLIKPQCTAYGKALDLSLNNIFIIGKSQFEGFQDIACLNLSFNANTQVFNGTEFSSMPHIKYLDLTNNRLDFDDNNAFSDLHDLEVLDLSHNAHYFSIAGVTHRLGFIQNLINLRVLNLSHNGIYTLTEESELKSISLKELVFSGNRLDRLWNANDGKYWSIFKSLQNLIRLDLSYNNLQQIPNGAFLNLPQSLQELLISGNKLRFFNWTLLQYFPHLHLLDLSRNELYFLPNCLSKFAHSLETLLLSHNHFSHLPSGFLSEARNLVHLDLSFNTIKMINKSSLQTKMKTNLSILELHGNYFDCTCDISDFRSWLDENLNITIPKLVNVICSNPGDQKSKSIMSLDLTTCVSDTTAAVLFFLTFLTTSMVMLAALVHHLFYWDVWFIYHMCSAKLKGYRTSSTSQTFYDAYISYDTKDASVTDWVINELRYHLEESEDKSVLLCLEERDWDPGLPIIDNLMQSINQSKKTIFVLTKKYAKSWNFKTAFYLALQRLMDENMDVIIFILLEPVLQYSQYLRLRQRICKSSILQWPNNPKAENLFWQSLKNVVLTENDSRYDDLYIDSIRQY

Consider `CCOCc1nc2c(N)nc3ccccc3c2n1CC(C)(C)O` [RESIQUIMOD], for which the Activity result in [1], in series [2], in series [3] and in series [4] was “Toxic” in each case.

As for `CCCCc1nc2c(N)nc3ccccc3c2n1Cc1ccccc1`, the result (in series [5]; in the series with Splenocyte; in the series with BMDC) was Active. Moreover, the Activity result in series [6], in series [1], in [2], in [3] and in series [4] was “Toxic” throughout.

With `CCCCCCCCCCCCCCCCCC(=O)NCCCCOn1c(CCCC)nc2c(N)nc3ccccc3c21` [TELRATOLIMOD], the Activity result in series [1], in series [2], in [3] and in [4] was “Non-Toxic” in each case.

`CCCCc1nc2c(N)nc3ccccc3c2n1Cc1ccc(CNC(=O)NCCCNC(=O)/C=C/c2ccc(O)c(OC)c2)cc1`: the result (in series [5]; with Splenocyte; in the series with BMDC) was Active. The Activity result in series [6] is recorded as “Non-Toxic”; in [1], “Toxic”; in series [2] it was “Toxic”; in series [3] it was “Toxic”; in series [4] it was “Toxic”. Moreover, the inhibition entry in the series with RAW264.7 [7] and in the series with RAW264.7 [8] was “Active” throughout. Moreover, the inhibition entry in the series with RAW264.7 [9] is “inactive”. Also, in the series with RAW264.7 [10], the “inhibition (INH)” value is listed as 50%. Besides, the Survival in the series on CT26 (time 35 day) is given as 80%.

Take `CCCCc1nc2c(N)nc3ccccc3c2n1Cc1ccc(CNC(=O)c2cc(-c3ccc(O)cc3)ccc2O)cc1`: the result (in [5]; in the series with Splenocyte; with BMDC) was Active. The Activity result is given as “Toxic” in series [6], “Non-Toxic” in series [2] and “Non-Toxic” in [3]. In addition, the inhibition entry in the series on RAW264.7 [7] and in the series with RAW264.7 [8] was “Active” each time. Further, the inhibition entry with RAW264.7 [9] is “inactive”. Besides, the “inhibition (INH)” value in the series with RAW264.7 [10] worked out at 50%.

As to `CCCCc1nc2c(N)nc3ccccc3c2n1Cc1ccc(CNC(=O)NCCc2ccc(O)c(O)c2)cc1`, the Activity result in series [11], in [6], in series [1], in [14], in series [2] and in series [3] was “Non-Toxic” in each case. The Activity result in series [4] is “Non-Toxic”. The outcome (in [5]; in the series on Mus musculus [12]; with Splenocyte; in the series with BMDC; with Mus musculus [15]) was Active. Further, the inhibition entry with RAW264.7 [7] and with RAW264.7 [8] was “Active” in each case. Further, in the series with Mus musculus [13], the result was inactive. For the same compound, the inhibition entry in the series on RAW264.7 [9] is “inactive”. Also, the “inhibition (INH)” value in the series with RAW264.7 [10] is given as 50%.

`CCCCc1nc2c(N)nc3ccccc3c2n1Cc1ccc(CNC(=O)NCCCCCC(=O)NCc2ccc(O)c(OC)c2)cc1`: the Activity result in series [11], in series [6], in series [1], in [14], in series [2] and in series [3] was “Non-Toxic” in each case. Moreover, the Activity result in series [4] is given as “Non-Toxic”. For the same compound, the outcome (in [5]; with Mus musculus [16]; in the series on Mus musculus [12]; in the series with Splenocyte; with BMDC; in the series with Mus musculus [15]) was Active. Further, the outcome with CT26 (time 35.0 day) was Active. In addition, the inhibition entry in the series with RAW264.7 [7] and in the series with RAW264.7 [8] was “Active” each time. Also, the outcome in the series with Mus musculus [13] was inactive. Further, in the series with RAW264.7 [9], the inhibition result is “inactive”. The “inhibition (INH)” value with RAW264.7 [10] was found to be 50%.

For the compound `CCCCc1nc2c(N)nc3ccccc3c2n1Cc1ccc(CNC(=O)c2ccc(-c3cccc(O)c3)cc2O)cc1`, the result (in series [5]; with Splenocyte; in the series with BMDC) was Active. The Activity result in [6] is recorded as “Toxic”; in [1] it was “Non-Toxic”; in series [2], “Non-Toxic”; in [3] it was “Non-Toxic”; in series [4], “Non-Toxic”. Moreover, the inhibition result with RAW264.7 [7] and in the series with RAW264.7 [8] was “Active” in each case. Further, the inhibition result with RAW264.7 [9] is “inactive”. Moreover, in the series with RAW264.7 [10], the “inhibition (INH)” value turned out to be 50%.

`CCCCc1nc2c(N)nc3ccccc3c2n1Cc1ccc(CNC(=O)c2cccc(-c3cccc(O)c3)c2)cc1`: the Activity result in series [11], in [6], in series [1], in series [14], in series [2] and in series [3] was “Non-Toxic” throughout. The Activity entry in [4] is given as “Non-Toxic”. Also, the result (in series [5]; in the series with Splenocyte; with BMDC) was Active. In addition, the inhibition result in the series with RAW264.7 [7] and with RAW264.7 [8] was “Active” in each case. Moreover, in the series with Mus musculus [13], the result was inactive. In addition, the inhibition entry in the series on RAW264.7 [9] is “inactive”. For the same compound, the “inhibition (INH)” value in the series with RAW264.7 [10] was 50%.

The values are drawn from ChEMBL document CHEMBL4823321, “Improving the Adjuvanticity of Small Molecule Immune Potentiators Using Covalently Linked NF-κB Modulators” (ACS Med Chem Lett, 2021).
